These results are taken from ChEMBL document CHEMBL4400576, “Identification of Pyrazolo[1,5-a]pyridine-3-carboxamide Diaryl Derivatives as Drug Resistant Antituberculosis Agents” (ACS Med Chem Lett, 2019).

In brackets after ≈: the same amount, converted by molar mass. A value given as a limit tells only on which side of the number the result lay.

For experiment [1], the system named is Mycobacterium tuberculosis. Kind of experiment: Antibacterial activity against RMP-resistant Mycobacterium tuberculosis after 7 days by microplate alamar blue assay. The class given is functional. The following applies: 168 h. An outline of the steps: (§1)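 MABA MIC against rINH and rRMP Mtb strains. Test concentrations 0.002 to 0.5 μg/mL.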
Background: Resazurin is reduced to fluorescent resorufin, in cell work by metabolically active cells.

For experiment [2], the system named is Mycobacterium tuberculosis. Kind of experiment: Antibacterial activity against INH-resistant Mycobacterium tuberculosis after 7 days by microplate alamar blue assay. The class given is functional. To be noted: 168 h. An outline of the steps:
as §1

For experiment [3], the system named is Mycobacterium tuberculosis. Briefly: Antibacterial activity against Mycobacterium tuberculosis H37Rv harboring LuxAB incubated for 10 days under anaerobic conditions followed by incubation under aerobic conditions for 28 hrs by LORA method. Format: functional. Summed up:
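MIC against H37Rv by low oxygen recovery assay (LORA). Test concentrations 0.02 to 5 μg/mL.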

Experiment [4] deals with Mycobacterium tuberculosis. Briefly: Antitubercular activity against Mycobacterium tuberculosis H37Ra harboring pTYOK infected in Balb/c mouse assessed as reduction in bacterial burden administered once daily via oral gavage for 5 days measured post last dose by luminometric method. Format: functional, organism-based. An outline of the steps: (§2)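 Mice infected i.v. with log-phase selectable marker-free autoluminescent Mtb H37Ra, 2 ×10^6 CFU per mouse. Dosed once daily by oral gavage for 5 consecutive days at 10 or 50 mg/kg/day. Untreated group received CMC-Na. Bacterial burden read daily as bioluminescence (RLU) in the same live mice.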

Experiment [5] has as its system Mycobacterium tuberculosis. Briefly: Antitubercular activity against Mycobacterium tuberculosis H37Ra harboring pTYOK infected in Balb/c mouse assessed as reduction in spleen bacterial burden at 50 mg/kg, po administered once daily via gavage for 5 days measured post last dose by luminometric method. Format: functional. An outline of the steps:
as §2

Experiment [6] has as its system Mycobacterium tuberculosis. Kind of experiment: Antitubercular activity against Mycobacterium tuberculosis H37Ra harboring pTYOK infected in Balb/c mouse assessed as reduction in lung bacterial burden at 50 mg/kg, po administered once daily via gavage for 5 days measured post last dose by luminometric method. Format: functional. Summed up: as §2
Experiment [7] concerns Mycobacterium tuberculosis. Kind of experiment: Antitubercular activity against Mycobacterium tuberculosis H37Ra harboring pTYOK infected in Balb/c mouse assessed as reduction in lung bacterial burden at 10 mg/kg, po administered once daily via gavage for 5 days measured post last dose by luminometric method. The class given is functional. Summed up:
as §2

Experiment [8] has as its system Mycobacterium tuberculosis. Briefly: Antitubercular activity against Mycobacterium tuberculosis H37Ra harboring pTYOK infected in Balb/c mouse assessed as reduction in spleen bacterial burden at 10 mg/kg, po administered once daily via gavage for 5 days measured post last dose by luminometric method. The class given is functional. Summed up: as §2

As to `COc1nc2ccc(Br)cc2cc1[C@@H](c1ccccc1)[C@@](O)(CCN(C)C)c1cccc2ccccc12` [BEDAQUILINE], the MIC90 in experiment [1] and in experiment [2] was less than 0.016 µg/mL in each case.
In the case of `COc1ccn2nc(C)c(C(=O)NCc3ccc(-c4ccc(OC(F)(F)F)cc4)cc3C(F)(F)F)c2c1`, the MIC90 in experiment [3] was greater than 5 µg/mL.
`COc1ccn2nc(C)c(C(=O)NCc3ccc(-c4ccc(OC(F)(F)F)cc4)cc3F)c2c1`: the MIC90 is greater than 5 µg/mL in experiment [3], less than 0.002 µg/mL in experiment [1] and 0.004 µg/mL (≈ 0.00845 µM) in experiment [2].
`COc1ccn2nc(C)c(C(=O)NCc3nnc(-c4ccc(OC(F)(F)F)cc4)o3)c2c1` returned an MIC90 in experiment [3] greater than 5 µg/mL.
As for `COc1ccn2nc(C)c(C(=O)NCc3ccc(-c4ccc(OC(F)(F)F)cc4)cn3)c2c1`, the values for the MIC90 in experiment [3], in experiment [1] and in experiment [2] were greater than 5 µg/mL, less than 0.002 µg/mL and 0.002 µg/mL (≈ 0.00438 µM), respectively. Moreover, in experiment [4], the Activity result was “Dose-dependent effect”. For the same compound, the “fold change (FC)” value in experiment [5] was 0.61 log10RLU; in experiment [6], 1 log10RLU.
Compound `COc1ccn2nc(C)c(C(=O)NCc3ncc(-c4ccc(OC(F)(F)F)cc4)o3)c2c1` yielded an MIC90 in experiment [3] of 2.84 µg/mL (≈ 6.36 µM).
On to `COc1ccn2nc(C)c(C(=O)NCc3ccc(-c4ccc(OC(F)(F)F)cc4)c(C(F)(F)F)c3)c2c1`, for which the MIC90 in experiment [3] is greater than 5 µg/mL; in experiment [1], less than 0.002 µg/mL; in experiment [2], 0.003 µg/mL (≈ 0.00573 µM).
On the same counts, the results for `COc1ccn2nc(C)c(C(=O)NCc3ccc(-c4ccc(OC(F)(F)F)cc4)c(F)c3)c2c1` are greater than 5 µg/mL, less than 0.002 µg/mL and 0.004 µg/mL (≈ 0.00845 µM).
In turn, `COc1ccn2nc(C)c(C(=O)NCc3ccc(-c4ccc(OC(F)(F)F)cc4)cc3OC)c2c1` returned an MIC90 in experiment [3] of 2.25 µg/mL (≈ 4.63 µM).
The same measure, in the same setting: next, `COc1ccn2nc(C)c(C(=O)NCc3cnc(-c4ccc(OC(F)(F)F)cc4)s3)c2c1`: greater than 5 µg/mL.
Take `COc1ccn2nc(C)c(C(=O)NCc3ccc(-c4ccc(OC(F)(F)F)cc4)s3)c2c1`: the values for the MIC90 in experiment [3], in experiment [1] and in experiment [2] were greater than 5 µg/mL, 0.465 µg/mL (≈ 1.01 µM) and 0.002 µg/mL (≈ 0.00433 µM), respectively.
As to `CO[C@H]1/C=C/O[C@@]2(C)Oc3c(C)c(O)c4c(O)c(c(/C=N/N5CCN(C)CC5)c(O)c4c3C2=O)NC(=O)/C(C)=C\C=C\[C@H](C)[C@H](O)[C@@H](C)[C@@H](O)[C@@H](C)[C@H](OC(C)=O)[C@@H]1C` [RIFAMPIN], the “fold change (FC)” value is reported as 1.42 log10RLU in experiment [7] and 1.34 log10RLU in experiment [8]. In addition, the MIC90 is 2.95 µg/mL (≈ 3.58 µM) in experiment [3], greater than 2 µg/mL in experiment [1] and less than 0.008 µg/mL in experiment [2].
Take `COc1ccn2nc(C)c(C(=O)NCc3ccc(-c4ccc(OC(F)(F)F)cc4)c(C)c3)c2c1`: the MIC90 in experiment [3] is 2.28 µg/mL (≈ 4.86 µM); in experiment [1], less than 0.002 µg/mL; in experiment [2], less than 0.002 µg/mL.
In the case of `COc1ccn2nc(C)c(C(=O)NCc3ccc(-c4ccc(OC(F)(F)F)cc4)nc3)c2c1`, the MIC90 in experiment [3] stood at 4.36 µg/mL (≈ 9.55 µM); in experiment [1], 0.458 µg/mL (≈ 1 µM); in experiment [2] it was 0.004 µg/mL (≈ 0.00876 µM).
`COc1ccn2nc(C)c(C(=O)NCc3ccc(-c4ccc(OC(F)(F)F)cc4)c(OC)c3)c2c1`: the results for the MIC90 in experiment [3], in experiment [1] and in experiment [2] were greater than 5 µg/mL, less than 0.002 µg/mL and 0.003 µg/mL (≈ 0.00618 µM), respectively.
Regarding `COc1ccn2nc(C)c(C(=O)NCc3ccc(-c4ccc(OC(F)(F)F)cc4)cc3C)c2c1`, in experiment [3], the MIC90 is greater than 5 µg/mL.
The same measure, in the same setting: under `COc1ccn2nc(C)c(C(=O)NCc3ncc(-c4ccc(OC(F)(F)F)cc4)[nH]3)c2c1` stands greater than 5 µg/mL.
On the same count and under the same terms, under `COc1ccn2nc(C)c(C(=O)NCc3cn(-c4ccc(OC(F)(F)F)cc4)nn3)c2c1` stands greater than 5 µg/mL.
Consider `NNC(=O)c1ccncc1` [ISONIAZID], for which the MIC90 in experiment [3] was greater than 128 µg/mL; in experiment [1], 0.438 µg/mL (≈ 3.19 µM); in experiment [2], greater than 8 µg/mL.
On the same counts, the results for `CC(=O)NC[C@H]1CN(c2ccc(N3CCOCC3)c(F)c2)C(=O)O1` [LINEZOLID] are 5.98 µg/mL (≈ 17.7 µM), 1.87 µg/mL (≈ 5.54 µM) and 0.953 µg/mL (≈ 2.82 µM).

By MIC90 is commonly meant the lowest concentration that inhibits either 90% of growth or 90% of the strains tested, depending on the study.
